LMPTP inh: blocks human LMPTP phosphatase; recombinant LMPTP-A, OMFP fluorogenic substrate, fluorescence intensity; inhibition, % at 20 µM; 360,000 tested, 0.22% active;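 active = compounds that cut the enzyme signal by at least half of the control window in the single-dose screen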;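 note: plate controls were DMSO wells with enzyme plus substrate for no effect and substrate without enzyme for full effect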
Target sequence (P24666 whole entry, looked up): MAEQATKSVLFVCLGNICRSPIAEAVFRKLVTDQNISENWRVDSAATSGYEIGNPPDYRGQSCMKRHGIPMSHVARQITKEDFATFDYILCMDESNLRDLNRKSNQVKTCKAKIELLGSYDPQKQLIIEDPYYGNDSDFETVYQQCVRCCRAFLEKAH
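test system = LMPTP-A | amount = 0.625 nM LMPTP-A final | reagent = fluorogenic phosphatase substrate OMFP at 400 µM final | incubation = 50 min at room temperature | benchmarks = no-enzyme low control, uninhibited high control | medium = Bis-Tris pH 6.0, DTT, detergent | signal = fluorescence intensity of OMFP turnover product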
Scp-1 inhibitor: Scp-1 (human) phosphatase inhibition. Q9GZU7. Recombinant Scp1, phosphopeptide, malachite green phosphate absorbance. inhibition, % at 20 µM. 340,000 tested, 0.88% active;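 active = inhibition above about 50% at 20 µM, limit read from the data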;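 note: plate controls were DMSO wells with enzyme for no effect and wells lacking enzyme for full effect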
Target sequence (Q9GZU7 76-261 limits assumed): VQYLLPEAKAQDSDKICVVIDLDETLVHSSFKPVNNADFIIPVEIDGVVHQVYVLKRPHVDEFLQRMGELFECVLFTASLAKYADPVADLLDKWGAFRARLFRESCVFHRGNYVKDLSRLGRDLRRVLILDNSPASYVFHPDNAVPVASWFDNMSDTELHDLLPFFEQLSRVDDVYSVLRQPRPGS
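assay system = SCP-1 phosphatase catalytic domain, residues 76-261 | buffer or medium = 50 mM Tris acetate pH 5.5, 0.005% Tween-20, 10 mM MgCl2 | incubation = enzyme reaction 45 min at room temperature, colour 5 min, stabilisation 30 min | signal = Phosphate-binding colour reagent, absorbance read at 630 nm | measure = % inhibition at 20 µM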
STEP block: blocks human striatal-enriched tyrosine phosphatase | P54829 | recombinant STEP, OMFP fluorogenic substrate, fluorescence | inhibition, % at 20 µM | 360,000 tested, 0.25% active | AID 588621;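 active = inhibition at 20 µM, scaled per plate between control wells, above about 37%, limit read from the data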;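 note: 0% = DMSO with enzyme and substrate and 100% = substrate only without enzyme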
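Material: STEP (striatal-enriched tyrosine phosphatase) enzyme, cell-free | Medium: 50 mM Bis-Tris pH 6.0 with 2.5 mM DTT and 0.005% Tween 20 | Read-out: Percent inhibition scaled to no-enzyme and uninhibited-enzyme controls, plate-pattern corrected | Signal: Fluorescence read at 480 nm ex / 540 nm em | Times: 20 min reaction, room temperature, in the dark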
GRK2 inh: blocks RNA aptamer binding to human GRK2 | inhibition of aptamer binding, % at 10 µM | bead flow cytometry, FAM-aptamer displacement from GRK2 | 330,000 tested, 0.59% active;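 active = inhibition of aptamer binding above 40%, roughly 3 SD of noise, on plates passing a quality check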;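 note: median bead fluorescence of bound FAM aptamer so fluorescent compounds give negative values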
SUMO1-SIM PPI: alters human SUMO1 binding to SIM partners; SUMO1 binding to a labelled peptide, TR-FRET, 1 h; 360,000 tested, 0.33% active; inhibition, % at 20 µM; in the data active = inhibition above about 37%
Target sequence (P63165 whole entry, looked up): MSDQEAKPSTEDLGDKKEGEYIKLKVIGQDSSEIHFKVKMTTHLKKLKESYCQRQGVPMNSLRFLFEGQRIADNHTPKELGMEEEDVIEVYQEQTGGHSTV
DNMT1 block: inhibitors of human DNMT1. P26358. 360,000 tested, 0.83% active. DNMT1 molecular beacon, Hinp1I cleavage, fluorescence. inhibition (reported as % activation of signal), % at 10 µM; in the data active = inhibition above about 50%
* = called active by the depositor; nt = no result shown. A selection: hits, their analogues and other compounds. The true share with any hit is near 2.2%.

SMILES	LMPTP inh	Scp-1 inhibitor	STEP block	GRK2 inh	SUMO1-SIM PPI	DNMT1 block
CCc1ccc(C(O)c2ncc(-c3ccc4ccccc4c3)[nH]2)cc1 (stereo unspecified)	0	nt	-2	nt	-4	61*
COc1ccc(NC(=O)c2c(-c3c(Cl)cccc3Cl)noc2C)c(OC)c1	2	-10	2	0	-1	-3
CCOC(=O)C1CCN(C(=O)Nc2ccc3nc(-c4ccco4)c(-c4ccco4)nc3c2)CC1	80*	67*	68*	38	106*	113*
Cc1cccc(S(=O)(=O)NC(=O)C2(C)CCN2C(=O)Cc2ccc(Cl)cc2Cl)c1 (stereo unspecified)	-1	nt	1	nt	5	6
CCCCCCCCCCCC1=C(O)C(=O)C=C(O)C1=O	71*	34	12	2	11	31
O=C(O)COc1ccc(Br)cc1C(c1c(C(=O)O)[nH]c2ccccc12)c1c(C(=O)O)[nH]c2ccccc12	0	-15	-1	21	6	-4
COc1ccccc1-c1ccc2c(c1)C(C)(Cc1cccc(C#N)c1)C(=O)N2 (stereo unspecified)	0	nt	-2	nt	-1	1
Cc1cc(C)n(CCNC(=O)C2CCC(=O)N(Cc3ccc(Cl)cc3)C2)n1 (stereo unspecified)	0	-3	-5	0	2	1
O=C1C=C(Nc2ccc(F)cc2)c2ccccc2C1=O	5	0	7	2	-39	54*
C=C1c2cccc(O)c2C(=O)C2C(=O)[C@]3(O)C(=O)C(C(N)=O)C(=O)[C@@H](N(C)C)[C@@H]3[C@@H](O)[C@H]12 (stereo partly specified)	81*	60*	53*	1	73*	94*
O=C1CCCN1CCCNc1nc(NCc2cccs2)nc2ccsc12	74*	nt	1	nt	1	0
O=c1c2ccccc2oc2cc(Br)ccc12	1	-16	3	nt	-4	10
Cc1nc2ccc(C(=O)N/N=C/c3cc([N+](=O)[O-])ccc3O)cc2[nH]1	17	38	49*	0	-8	2
COc1cccc2sc(Nc3nc(-c4ccncc4)cs3)nc12	0	2	0	1	2	-5
N#C/C(=C/c1ccc(-c2ccccc2[N+](=O)[O-])o1)C(N)=O	-1	-1	-2	0	-11	-3
N#Cc1nnn2c1nc(N)c1c(Cl)cccc12	3	nt	-2	nt	-5	0
CCc1cc(=O)oc2cc(C)c(CN3CCCCC3)c(O)c12	0	-11	10	2	37	9
Cc1cc2nc(-c3ccc(SCc4ccc(C(=O)O)cc4)nc3)[nH]c2cc1C	68*	79*	92*	0	21	-1
CCOC(=O)[C@]12CCC=C1N(Cc1ccc(Cl)cc1Cl)C(=O)[C@H](CC(=O)NCc1cccs1)C2	1	nt	nt	nt	4	nt
COc1cc(-c2nc(-c3ccc(Br)o3)no2)cc(OC)c1OC	1	-7	3	0	53*	45
CC(=O)Nc1ccc(C(=O)N2CCCCC2c2cc(C(=O)N3CCOCC3)no2)cc1 (stereo unspecified)	-1	nt	-4	nt	1	3
CN(C)c1ccc(C#Cc2ccc3cc(CCO)oc(=O)c3c2)cc1	68*	38	97*	0	-14	42
O=C(Nc1cccc(-c2nc3ncccc3o2)c1)c1sc2ccccc2c1Cl	50*	2	10	0	1	42
NC1=C(Cl)C(=O)c2ccc(S(N)(=O)=O)cc2C1=O	6	0	9	nt	6	80*
COc1ccc(Br)cc1/C=c1\sc2nc(-c3ccco3)nn2c1=O	19	88*	12	0	37	106*
SMILES	LMPTP inh	Scp-1 inhibitor	STEP block	GRK2 inh	SUMO1-SIM PPI	DNMT1 block
S=c1[nH]nc(-c2cc(-c3ccccc3)n[nH]2)n1/N=C/c1ccc(Br)s1	28	0	3	0	61*	28
Cc1ccc(S(=O)(=O)Nc2ccc3c(c2)C(=O)N([C@@H](C)CO)C[C@@H](C)[C@@H](CN(C)S(=O)(=O)c2ccccc2)OCCCC[C@H](C)O3)cc1	2	nt	5	nt	43*	-13
Cc1c(N=Nc2c(-c3ccc([N+](=O)[O-])cc3)[nH]n(C(N)=S)c2=O)cccc1[N+](=O)[O-]	71*	93*	82*	nt	22	75*
Cc1ccc(S(=O)(=O)N2CCCCC2)cc1C(=O)N(CCc1ccccc1)Cc1ccccc1	8	-9	6	1	6	1
Cc1ccc(-n2nc3c(=O)n(CC(=O)NCc4ccccn4)nc(C)c3c2C)cc1	-1	-7	-2	0	2	0
Cc1ccc(S(=O)(=O)N2CCC(C(=O)OCC(=O)N3C(C)CCCC3C)CC2)cc1C (stereo unspecified)	-2	nt	0	nt	1	3
CC(C)NC(=O)c1cc2c(-c3ccc(Cl)cc3)nn(C)c2s1	0	-15	2	1	-1	5
CCN(CC)S(=O)(=O)c1ccc(N2CCOCC2)c(NC(=O)c2[nH]c(C)c(C(C)=O)c2C)c1	1	-4	-3	0	-13	1
CC1Cc2ccccc2N1C(=S)NC(=O)C1(C)CC1(Cl)Cl (stereo unspecified)	-1	50*	2	2	4	-1
Cc1ccc(C2(C)NC(=O)N(CC(=O)Nc3ccc4[nH]c(=O)[nH]c4c3)C2=O)cc1 (stereo unspecified)	4	2	0	0	72*	1
Cc1ccc(OCC(=O)Nc2ccncc2)c(C)c1	-2	-2	2	0	5	-2
O=C(Nc1ccn(CCCNCc2ccc3c(c2)OCO3)c(=O)n1)OCc1ccccc1	0	8	-1	nt	3	-1
O=C/C=C/c1coc2ccc3ccccc3c2c1=O	nt	103*	nt	0	nt	nt
O=C1C=C(N(CCO)Cc2ccccc2)c2ccccc2C1=O	8	-3	1	nt	32	77*
O=C(O)/C(=C\c1ccc(Cl)c([N+](=O)[O-])c1)c1ccc(S(=O)(=O)N2CCCC2)s1	28	66*	6	0	11	72*
COc1ccc(-c2nc3ccc(C)cn3c2NCc2ccccc2)cc1SC1CCCCC1	4	20	6	0	-3	60*
NC(=O)c1ccc(NCCc2cccs2)cc1	-1	nt	-1	nt	39*	-3
COc1ccc(NC(=O)CCCN2C(=O)C3CC=CCC3C2=O)cc1 (stereo unspecified)	0	-13	-3	1	1	2
Cc1noc(C)c1COc1ccc(C(=O)OCC(=O)NCc2ccccc2Cl)cc1	0	-10	1	4	1	-2

Screening results deposited in PubChem BioAssay by several laboratories.
